From ChEMBL document CHEMBL1137414, “3'-Substituted 7-halogenoindirubins, a new class of cell death inducing agents” (J Med Chem, 2006)

How the values were obtained:
HT-29 = assay: Survival of human HT29 cells after 48 hrs by MTS reduction assay; type: functional, cell-based; conditions: ht-29
HEK293 = assay: Survival of human HEK293 cells after 48 hrs by MTS reduction assay; type: functional, cell-based
SH-SY5Y [1] = assay: Survival of human SH-SY5Y cells after 24 hrs by MTS reduction assay; type: functional, cell-based
SH-SY5Y [2] = assay: Death of human SH-SY5Y cells in absence of 20 uM Q-VD-OPh by MTS reduction assay; type: functional, cell-based; conditions: read-out: IC50
MDA-MB-231 = assay: Survival of human MDA-MB-231 cells after 48 hrs by MTS reduction assay; type: functional, cell-based
How it was run: (§1)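 Viability read by MTS reduction. IC50 taken from dose-response curves, triplicate measurements. HCT116 grown in McCoy's 5A with 10% FCS. MDA-MB-231 grown in DMEM with 10% FCS and seeded at 7500 cells/well.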

Huh-7 = assay: Survival of human Huh7 cells after 48 hrs by MTS reduction assay; type: functional, cell-based
SH-SY5Y [3] = assay: Death of human SH-SY5Y cells at 25 uM after 48 hrs by LDH release assay; type: functional
How it was run: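 SH-SY5Y human neuroblastoma cells were grown in DMEM with 2 mM L-glutamine, antibiotics and 10% FCS at 37 °C under 5% CO2. […] Lactate dehydrogenase release was measured 48 h after addition and expressed as percent cell death.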

SH-SY5Y [4] = assay: Death of human SH-SY5Y cells in presence of 20 uM Q-VD-OPh by MTS reduction assay; type: functional, cell-based
BP8 = assay: Survival of […] AhR -/- BP8 cells after 48 hrs by MTS reduction assay; type: functional, cell-based
SH-SY5Y [5] = assay: Survival of human SH-SY5Y cells after 48 hrs by MTS reduction assay; type: functional, cell-based
[6] = target: Cyclin-dependent kinase 5/CDK5 activator 1 (Homo sapiens, UniProt Q00535+Q15078); assay: (§2) Inhibition of mammalian CDK5/p25; type: protein-complex assay
How it was run: (§3)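 Recombinant CDK5 and p25, each expressed in E. coli as GST fusions and affinity-purified on glutathione agarose, mixed in equal amounts. Phosphate incorporation onto P81 paper read by scintillation counting, blank subtracted. Activity taken as % of uninhibited. IC50 from dose-response curves.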

F1 (hepatoma cell line) = assay: Survival of mouse F1 cells after 48 hrs by MTS reduction assay; conditions: F1
SH-SY5Y [7] = assay: Survival of human SH-SY5Y cells at 25 uM by MTS reduction assay; type: functional, cell-based; conditions: for viability at 25 µM: Homo sapiens, SH-SY5Y, read-out: Survival
How it was run: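 Viability was read by MTS reduction and expressed as percent of untreated cells, as the average ± SE of three independent measurements, representative of two independent experiments.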

A549 = assay: Survival of human A549 cells after 48 hrs by MTS reduction assay; type: functional, cell-based
PC-3 = assay: Survival of human PC3 cells after 48 hrs by MTS reduction assay; type: functional, cell-based
HCT-116 = assay: Survival of human HCT116 cells after 48 hrs by MTS reduction assay; type: functional, cell-based; how it was run: as §1
[8] = Inhibition of starfish CDK1/cyclin B in presence of 15 uM ATP; design: species or system Marthasterias glacialis
[9] = target: Cyclin-dependent kinase 5/CDK5 activator 1 (Homo sapiens, UniProt Q00535); assay: as §2; type: protein-complex assay; how it was run: as §3
[10] = Survival of mouse F1 cells after 48 hrs by MTS reduction assay; conditions: Mus musculus, F1, 48 h

Chain of Cyclin-dependent kinase 5/CDK5 activator 1 (Homo sapiens, UniProt Q00535) (Q00535 whole entry): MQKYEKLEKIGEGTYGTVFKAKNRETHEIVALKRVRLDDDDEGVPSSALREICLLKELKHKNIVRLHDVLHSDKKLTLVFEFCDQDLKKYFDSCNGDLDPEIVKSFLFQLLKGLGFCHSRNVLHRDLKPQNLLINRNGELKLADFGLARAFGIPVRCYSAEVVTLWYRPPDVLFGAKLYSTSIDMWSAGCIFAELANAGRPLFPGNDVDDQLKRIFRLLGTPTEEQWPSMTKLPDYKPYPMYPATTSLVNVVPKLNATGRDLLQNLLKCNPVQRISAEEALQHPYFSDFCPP
Chain of Cyclin-dependent kinase 5/CDK5 activator 1 (Homo sapiens, UniProt Q00535) (Q15078 whole entry, further chain): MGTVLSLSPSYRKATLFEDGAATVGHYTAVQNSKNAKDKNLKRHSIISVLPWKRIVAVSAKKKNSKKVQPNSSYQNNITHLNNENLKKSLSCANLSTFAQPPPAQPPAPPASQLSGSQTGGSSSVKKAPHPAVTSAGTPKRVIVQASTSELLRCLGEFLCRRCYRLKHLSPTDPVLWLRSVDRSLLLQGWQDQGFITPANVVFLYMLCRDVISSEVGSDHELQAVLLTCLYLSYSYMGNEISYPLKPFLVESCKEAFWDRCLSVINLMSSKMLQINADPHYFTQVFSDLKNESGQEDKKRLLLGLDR
Chain of Cyclin-dependent kinase 5/CDK5 activator 1 (Homo sapiens, UniProt Q00535+Q15078) (Q00535 whole entry, the tested form may be a part): as the sequence (Q00535 whole entry) above
Chain of Cyclin-dependent kinase 5/CDK5 activator 1 (Homo sapiens, UniProt Q00535+Q15078) (Q15078 whole entry, the tested form may be a part): as the sequence (Q15078 whole entry, further chain) above

Compound | IC50 (HT-29) [µM] | IC50 (HEK293; hek293) [µM] | IC50 (SH-SY5Y [1]; sh-sy5y) [µM] | IC50 (SH-SY5Y [2]; sh-sy5y) [µM] | IC50 (MDA-MB-231; mda-mb-231) [µM] | IC50 (Huh-7; huh-7) [µM] | Activity (SH-SY5Y [3]) [%] | IC50 (BP8; bp8) [µM] | IC50 (SH-SY5Y [5]; sh-sy5y) [µM] | IC50 (F1 (hepatoma cell line)) [µM] | Survival (SH-SY5Y [7]) [%] | IC50 (A549; a549) [µM] | IC50 (HCT-116; hct-116) [µM] | IC50 (SH-SY5Y [1]; Homo sapiens, SH-SY5Y, 24 h) [µM] | IC50 (MDA-MB-231; Homo sapiens, MDA-MB-231, 48 h) [µM] | IC50 [8] [µM] | IC50 (BP8; Mus musculus, BP8, 48 h) [µM] | IC50 (SH-SY5Y [5]; Homo sapiens, SH-SY5Y, 48 h) [µM] | IC50 [9] [µM] | IC50 (PC-3; Homo sapiens, PC-3, 48 h) [µM] | further results
Cn1c(O)c(C2=Nc3ccccc3/C2=N\OCCN2CCCC2)c2cccc(Br)c21 | 19.8 | 21.4 | 7.8 | 6.1 | 26.8 | 18.8 | 78 | 18.8 | 5 | 5.6 | 15 | 21 | 13.6 |  |  |  |  |  |  |  | IC50 (SH-SY5Y [4]; sh-sy5y): > 25 µM; IC50 [6]: > 10 µM; IC50 (PC-3; pc-3): 21.6 µM
Cl.Cl.Oc1[nH]c2c(Br)cccc2c1C1=Nc2ccccc2/C1=N\OCCN1CCNCC1 | 1.9 | 1.9 |  |  |  | 2 | 100 |  |  |  |  |  |  | 6 | 5.1 | > 10 | 5.4 | 6 | > 10 | 6 | IC50 (SH-SY5Y [2]; Homo sapiens, SH-SY5Y): 6.2 µM; IC50 (SH-SY5Y [4]; Homo sapiens, SH-SY5Y): 6.8 µM; IC50 [10]: 1.4 µM; viability at 25 µM (SH-SY5Y [7]): 3%; IC50 (A549; Homo sapiens, A549, 48 h): 6 µM; IC50 (HCT-116; Homo sapiens, HCT-116, 48 h): 5.1 µM
CN(C)CCO/N=C1/C(c2c(O)[nH]c3c(Br)cccc23)=Nc2ccccc21 | 21.8 | 14.4 | 4.1 | 1.5 | 26.4 | 19.6 | 86 | 19.5 | 2 | 5.5 | 1 | 21.8 | 6.5 |  |  |  |  |  |  |  | IC50 [6]: > 10 µM; IC50 (PC-3; pc-3): 27.2 µM
CN(C)CCO/N=C1/C(c2c(O)[nH]c3c(Br)cccc23)=Nc2ccccc21.Cl | 2.4 | 3 |  |  |  |  | 84 |  |  | 1.7 | 5 | 5.8 | 2 | 2.1 | 18.8 | > 10 | > 30 | 1 | > 10 | 15 | IC50 (SH-SY5Y [2]; Homo sapiens, SH-SY5Y): 1.1 µM; IC50 (Huh-7; Homo sapiens, Huh-7, 48 h): 11.2 µM; IC50 (SH-SY5Y [4]; Homo sapiens, SH-SY5Y): > 25 µM
Cl.Oc1[nH]c2c(Br)cccc2c1C1=Nc2ccccc2/C1=N\OCCN1CCCC1 |  |  |  | 2.8 |  |  | 80 |  |  |  |  |  |  | 3.1 | > 30 | > 100 | > 30 | 2 | > 10 | 30 | IC50 (HEK293; Homo sapiens, HEK293, 48 h): > 30 µM; IC50 (Huh-7; Homo sapiens, Huh-7, 48 h): 13.6 µM; IC50 [10]: 3.1 µM; viability at 25 µM (SH-SY5Y [7]): 12%; IC50 (A549; Homo sapiens, A549, 48 h): 16 µM; IC50 (HCT-116; Homo sapiens, HCT-116, 48 h): 3.8 µM
